# Assays:
# T47D = test: Cytotoxicity against human T47D cells assessed as cell growth at 10^-5 M after 48 hrs by SRB assay; type: functional; details: read-out: Activity
# Summary of the method: (§1)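 NCI-60 one-dose screen across nine tumour subpanels. Each agent added once at 10^-5 M, cultures incubated 48 h. Endpoint is sulforhodamine B protein staining read spectrophotometrically. Output is percent growth of treated cells relative to untreated controls.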
# MDA-MB-231 = test: Cytotoxicity against human MDA-MB-231 cells assessed as cell growth at 10^-5 M after 48 hrs by SRB assay; type: functional; details: MDA-MB-231, 48 h, read-out: Activity
# Summary of the method: (§2)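 NCI 60-cell-line primary one-dose screen across nine tumour subpanels. Compound added at a single concentration of 10^-5 M and cultures incubated 48 h. Endpoint was sulforhodamine B protein staining read spectrophotometrically, with growth expressed as percent of untreated control cells.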
# DU-145 = test: Cytotoxicity against human DU145 cells assessed as cell growth at 10^-5 M after 48 hrs by SRB assay; type: functional; details: DU-145, 48 h, read-out: Activity; summary of the method: as §2
# ACHN = test: Cytotoxicity against human ACHN cells assessed as cell growth at 10^-5 M after 48 hrs by SRB assay; type: functional; details: read-out: Activity; summary of the method: as §2
# A498 = test: Cytotoxicity against human A498 cells assessed as cell growth at 10^-5 M after 48 hrs by SRB assay; type: functional; details: A498, 48 h, read-out: Activity; summary of the method: as §2
# 786-0 = test: Cytotoxicity against human 786-0 cells assessed as cell growth at 10^-5 M after 48 hrs by SRB assay; type: functional; details: 786-0, 48 h, read-out: Activity; summary of the method: as §2
# NCI/ADR-RES = test: Cytotoxicity against human NCI/ADR-RES cells assessed as cell growth at 10^-5 M after 48 hrs by SRB assay; type: functional; details: read-out: Activity; summary of the method: as §2
# SK-OV-3 = test: Cytotoxicity against human SKOV3 cells assessed as cell growth at 10^-5 M after 48 hrs by SRB assay; type: functional; details: SK-OV-3, 48 h, read-out: Activity; summary of the method: as §1
# OVCAR-4 = test: Cytotoxicity against human OVCAR4 cells assessed as cell growth at 10^-5 M after 48 hrs by SRB assay; type: functional; details: OVCAR-4, 48 h, read-out: Activity; summary of the method: as §2
# OVCAR-3 = test: Cytotoxicity against human OVCAR3 cells assessed as cell growth at 10^-5 M after 48 hrs by SRB assay; type: functional; details: OVCAR-3, 48 h, read-out: Activity; summary of the method: as §2
# UACC-62 = test: Cytotoxicity against human UACC62 cells assessed as cell growth at 10^-5 M after 48 hrs by SRB assay; type: functional; details: UACC-62, 48 h, read-out: Activity; summary of the method: as §1
# UACC-257 = test: Cytotoxicity against human UACC257 cells assessed as cell growth at 10^-5 M after 48 hrs by SRB assay; type: functional; details: UACC-257, 48 h, read-out: Activity; summary of the method: as §1
# SK-MEL-5 = test: Cytotoxicity against human SK-MEL-5 cells assessed as cell growth at 10^-5 M after 48 hrs by SRB assay; type: functional; details: SK-MEL-5, 48 h, read-out: Activity; summary of the method: as §1
# SK-MEL-2 = test: Cytotoxicity against human SK-MEL-2 cells assessed as cell growth at 10^-5 M after 48 hrs by SRB assay; type: functional; details: SK-MEL-2, 48 h, read-out: Activity; summary of the method: as §2
# SK-MEL-28 = test: Cytotoxicity against human SK-MEL-28 cells assessed as cell growth at 10^-5 M after 48 hrs by SRB assay; type: functional; details: SK-MEL-28, 48 h, read-out: Activity; summary of the method: as §1
# MDA-MB-435 = test: Cytotoxicity against human MDA-MB-435 cells assessed as cell growth at 10^-5 M after 48 hrs by SRB assay; type: functional; details: MDA-MB-435, 48 h, read-out: Activity; summary of the method: as §2
# Malme-3M = test: Cytotoxicity against human MALME-3M cells assessed as cell growth at 10^-5 M after 48 hrs by SRB assay; type: functional; details: read-out: Activity; summary of the method: as §2
# SNB-19 = test: Cytotoxicity against human SNB19 cells assessed as cell growth at 10^-5 M after 48 hrs by SRB assay; type: functional; details: SNB-19, 48 h, read-out: Activity; summary of the method: as §1
# SF-539 = test: Cytotoxicity against human SF539 cells assessed as cell growth at 10^-5 M after 48 hrs by SRB assay; type: functional; details: SF-539, 48 h, read-out: Activity; summary of the method: as §2
# KM12 = test: Cytotoxicity against human KM12 cells assessed as cell growth at 10^-5 M after 48 hrs by SRB assay; type: functional; details: KM12, 48 h, read-out: Activity; summary of the method: as §2
# HCT-15 = test: Cytotoxicity against human HCT15 cells assessed as cell growth at 10^-5 M after 48 hrs by SRB assay; type: functional; details: HCT-15, 48 h, read-out: Activity; summary of the method: as §2
# HT-29 = test: Cytotoxicity against human HT-29 cells assessed as cell growth at 10^-5 M after 48 hrs by SRB assay; type: functional; details: HT-29, 48 h, read-out: Activity; summary of the method: as §2
# HCC 2998 = test: Cytotoxicity against human HCC2998 cells assessed as cell growth at 10^-5 M after 48 hrs by SRB assay; type: functional; details: HCC 2998, 48 h, read-out: Activity; summary of the method: as §2
# NCI-H226 = test: Cytotoxicity against human NCI-H226 cells assessed as cell growth at 10^-5 M after 48 hrs by SRB assay; type: functional; details: NCI-H226, 48 h, read-out: Activity; summary of the method: as §2
# A549 = test: Cytotoxicity against human A549 cells assessed as cell growth at 10^-5 M after 48 hrs by SRB assay; type: functional; details: A549, 48 h, read-out: Activity; summary of the method: as §2
# CCRF-CEM = test: Cytotoxicity against human CCRF-CEM cells assessed as cell growth at 10^-5 M after 48 hrs by SRB assay; type: functional; details: read-out: Activity; summary of the method: as §2
# Rattus norvegicus = test: Gastrointestinal toxicity in albino rat assessed as ulcer index at 0.28 mmol/kg, po (reference value: 0.60 +/- 0.05); type: organism-based; details: in vivo
# [1] = Induction of nitric oxide release in phosphate buffer at pH 7.4 at 0.1 mM after 6 hrs by Griess method in presence of 0.5 mM of N-acetylcysteine; type: physicochemical; details: pH 7.4, 6 h, 100 µM
# Summary of the method: (§3)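 Compound in DMF diluted to final 10^-4 M in 1:1 50 mM phosphate buffer pH 7.4/MeOH with 5×10^-4 M N-acetylcysteine, 37 °C. Aliquot mixed with Griess reagent, 10 min at room temperature, A546 read. Nitrite quantified against sodium nitrite standards (10–80 nmol/mL); NO expressed as mol/mol. n = 4 reaction mixtures per compound.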
# [2] = Induction of nitric oxide release in phosphate buffer at pH 7.4 at 0.1 mM after 5 hrs by Griess method in presence of 0.5 mM of N-acetylcysteine; type: physicochemical; details: pH 7.4, 5 h, 100 µM; summary of the method: as §3
# [3] = Induction of nitric oxide release in phosphate buffer at pH 7.4 at 0.1 mM after 4 hrs by Griess method in presence of 0.5 mM of N-acetylcysteine; type: physicochemical; details: pH 7.4, 4 h, 100 µM; summary of the method: as §3
# [4] = Induction of nitric oxide release in phosphate buffer at pH 7.4 at 0.1 mM after 3 hrs by Griess method in presence of 0.5 mM of N-acetylcysteine; type: physicochemical; details: pH 7.4, 3 h, 100 µM; summary of the method: as §3
# HOP-92 = test: Cytotoxicity against human HOP92 cells assessed as cell growth at 10^-5 M after 48 hrs by SRB assay; type: functional; details: HOP-92, 48 h, read-out: Activity; summary of the method: as §2
Structure (SMILES),growth at 10 µM (T47D) [%],growth at 10 µM (MDA-MB-231) [%],growth at 10 µM (DU-145) [%],growth at 10 µM (ACHN) [%],growth at 10 µM (A498) [%],growth at 10 µM (786-0) [%],growth at 10 µM (NCI/ADR-RES) [%],growth at 10 µM (SK-OV-3) [%],growth at 10 µM (OVCAR-4) [%],growth at 10 µM (OVCAR-3) [%],growth at 10 µM (UACC-62) [%],growth at 10 µM (UACC-257) [%],growth at 10 µM (SK-MEL-5) [%],growth at 10 µM (SK-MEL-2) [%],growth at 10 µM (SK-MEL-28) [%],growth at 10 µM (MDA-MB-435) [%],growth at 10 µM (Malme-3M) [%],growth at 10 µM (SNB-19) [%],growth at 10 µM (SF-539) [%],growth at 10 µM (KM12) [%],also measured
O/N=C(/CSc1nnc(-c2ccccc2)n1-c1ccccc1)c1ccccc1,98,68.4,99.2,117,49.5,109,100,103,86.6,92.3,87.7,87.6,89.2,101,118,97.5,100,84.8,120,97.5,growth at 10 µM (HCT-15): 101%; growth at 10 µM (HT-29): 91.6%; growth at 10 µM (HCC 2998): 121%; growth at 10 µM (NCI-H226): 95.6%; growth at 10 µM (A549): 88.6%; growth at 10 µM (CCRF-CEM): 91%; UI (Rattus norvegicus): 2.53; Activity [1]: 0.09 mol/mol; Activity [2]: 0.15 mol/mol; Activity [3]: 0.13 mol/mol; Activity [4]: 0.12 mol/mol
COc1ccc(-c2nnc(SC/C(=N/O)c3ccccc3)n2-c2ccccc2)cc1,86,117,119,107,73.8,93.3,97.9,111,86.4,111,94.3,98,93.9,106,117,102,96.5,97.3,107,112,growth at 10 µM (HCT-15): 95.1%; growth at 10 µM (HT-29): 95.1%; growth at 10 µM (HCC 2998): 112%; growth at 10 µM (NCI-H226): 103%; growth at 10 µM (HOP-92): 101%; growth at 10 µM (A549): 85%; growth at 10 µM (CCRF-CEM): 83.5%; UI (Rattus norvegicus): 7.57; Activity [1]: 0.12 mol/mol; Activity [2]: 0.15 mol/mol; Activity [3]: 0.15 mol/mol; Activity [4]: 0.09 mol/mol
COc1ccc(-c2nnc(SC/C(=N/O)c3ccccc3)n2-c2ccccc2)cc1OC,90.1,87.5,114,95.4,94.2,102,93.2,103,90.4,106,89.5,101,85.8,116,113,109,93.7,101,103,99.8,growth at 10 µM (HCT-15): 98.3%; growth at 10 µM (HT-29): 97.5%; growth at 10 µM (HCC 2998): 114%; growth at 10 µM (NCI-H226): 94.9%; growth at 10 µM (HOP-92): 86.5%; growth at 10 µM (A549): 90.1%; growth at 10 µM (CCRF-CEM): 84.4%; UI (Rattus norvegicus): 5.71; Activity [1]: 0.17 mol/mol; Activity [2]: 0.23 mol/mol; Activity [3]: 0.19 mol/mol; Activity [4]: 0.18 mol/mol

# Source: ChEMBL document CHEMBL2390929, “New nitric oxide donating 1,2,4-triazole/oxime hybrids: synthesis, investigation of anti-inflammatory, ulceroginic liability and antiproliferative activities” (Bioorg Med Chem, 2013)
